{"data": "Published values of several laboratories", "organism": "Staphylococcus aureus", "read-out": "microbial growth", "note": "Each line is one published result; the experiments were not run side by side."}
{"Compound": "CCN1CCC(CCNCc2cc3cc(OC)c(OC)c(OC)c3nc2SCc2ccccc2)CC1", "assay": "broth dilution", "MIC": "128 µg/mL"}
{"Compound": "N=c1sc(C(=O)c2ccc(Nc3cnccn3)cc2)nn1-c1ccc([N+](=O)[O-])cc1", "assay": "broth dilution", "system": "ATCC25923", "MIC": "3.12 µg/mL"}
{"Compound": "[H]/N=C(\\N/C(=N/[H])NCCCCCCNC(=N)NC(=N)Nc1ccc(Cl)cc1)Nc1ccc(Cl)cc1", "system": "ATCC33591 MRSA", "setting": "drug-resistant strain", "MIC": "1 µM"}
{"Compound": "CC1(C)S[C@@H]2[C@H](NC(=O)[C@H](N)c3ccccc3)C(=O)N2[C@H]1C(=O)O", "assay": "broth dilution", "system": "MRSA", "MIC": "345 µM"}
{"Compound": "CC1(C)S[C@@H]2[C@H](NC(=O)[C@H](N)c3ccccc3)C(=O)N2[C@H]1C(=O)O", "assay": "agar dilution", "system": "ATCC29213", "MIC": "16 µg/mL"}
{"Compound": "CC[C@H]1OC(=O)[C@H](C)[C@@H](O[C@H]2C[C@@](C)(OC)[C@@H](O)[C@H](C)O2)[C@H](C)[C@@H](O[C@@H]2O[C@H](C)C[C@H](N(C)C)[C@H]2O)[C@](C)(O)C[C@@H](C)CN(C)[C@H](C)[C@@H](O)[C@]1(C)O", "assay": "broth dilution", "system": "USA300", "MIC": "> 64 µg/mL"}
{"Compound": "COc1c(N2C[C@@H]3CCCN[C@@H]3C2)c(F)cc2c(=O)c(C(=O)O)cn(C3CC3)c12", "assay": "agar dilution", "system": "ATCC29213", "MIC": "0.5 µg/mL"}
{"Compound": "CC(=O)NC[C@H]1CN(c2ccc(N3CCOCC3)c(F)c2)C(=O)O1", "assay": "broth dilution", "system": "USA300", "MIC": "1 µg/mL"}
{"Compound": "CC(=O)NC[C@H]1CN(c2ccc(N3CCOCC3)c(F)c2)C(=O)O1", "assay": "broth dilution", "system": "ATCC29213", "MIC": "1 µg/mL"}
{"Compound": "CN[C@H](CC(C)C)C(=O)N[C@H]1C(=O)N[C@@H](CC(N)=O)C(=O)N[C@H]2C(=O)N[C@H]3C(=O)N[C@H](C(=O)N[C@H](C(=O)O)c4cc(O)cc(O)c4-c4cc3ccc4O)[C@H](O)c3ccc(c(Cl)c3)Oc3cc2cc(c3O[C@@H]2O[C@H](CO)[C@@H](O)[C@H](O)[C@H]2O[C@H]2C[C@](C)(N)[C@H](O)[C@H](C)O2)Oc2ccc(cc2Cl)[C@H]1O", "assay": "agar dilution", "system": "ATCC43300", "MIC": "2 µg/mL"}
{"Compound": "CCCCCCC#Cc1cncc(-c2nnc(SCc3ccc([N+](=O)[O-])cc3)n2CCCN)c1", "assay": "broth dilution", "system": "ATCC29213", "MIC": "8 µg/mL"}
{"Compound": "Brc1ccc2nc(SCc3ccccc3)c(CNCc3ccc(CN4CCCC4)cc3)cc2c1", "assay": "broth dilution", "MIC": "32 µg/mL"}
{"Compound": "CCCCCCC#Cc1cncc(-c2nnc(SCc3ccc(Cl)cc3)n2CCCN)c1", "assay": "broth dilution", "system": "MRSA", "MIC": "4 to 8 µg/mL"}
{"Compound": "CC(=O)C1=NN(c2ccc([N+](=O)[O-])cc2)C(=C(C#N)C(=O)c2ccc(Nc3cnccn3)cc2)S1", "assay": "broth dilution", "system": "ATCC25923", "MIC": "6.25 µg/mL"}
{"Compound": "CCCCCCCCCCCC[N+](C)(C)Cc1ccccc1", "system": "MRSA USA300", "setting": "drug-resistant strain", "MIC": "8 µM"}
{"Compound": "CCCCCCC#Cc1cncc(-c2nnc(SCc3cc(C(F)(F)F)cc(C(F)(F)F)c3)n2CCCN)c1", "assay": "broth dilution", "system": "ATCC29213", "MIC": "4 µg/mL"}
{"Compound": "C=C[C@]1(C)C[C@@H](OC(=O)CS[C@@H]2C[C@H]3CC[C@@H](C2)N3C)[C@]2(C)[C@H](C)CC[C@]3(CCC(=O)[C@H]32)[C@@H](C)[C@@H]1O", "assay": "agar dilution", "system": "ATCC25923", "MIC": "0.0312 µg/mL"}
{"Compound": "COc1cccc(OC)c1C(=O)N[C@@H]1C(=O)N2[C@@H]1SC(C)(C)[C@@H]2C(=O)O", "assay": "broth dilution", "system": "USA300", "MIC": "> 64 µg/mL"}
{"Compound": "CCCCCCCCN=c1ccn(CCCCCCCCCCn2ccc(=NCCCCCCCC)cc2)cc1", "system": "ATCC33591 MRSA", "setting": "drug-resistant strain", "MIC": "1 µM"}
{"Compound": "CC[C@H]1OC(=O)[C@H](C)[C@@H](O[C@H]2C[C@@](C)(OC)[C@@H](O)[C@H](C)O2)[C@H](C)[C@@H](O[C@@H]2O[C@H](C)C[C@H](N(C)C)[C@H]2O)[C@](C)(O)C[C@@H](C)/C(=N\\OCOCCOC)[C@H](C)[C@@H](O)[C@]1(C)O", "assay": "agar dilution", "system": "ATCC25923", "MIC": "2 µg/mL"}
{"Compound": "Cc1ccc2[nH]nc(-c3nnc(Nc4ccc(F)cc4Cl)s3)c2c1", "system": "ATCC29213", "MIC": "29.7 µg/mL"}
{"Compound": "CN1CCN(CCNCc2cc3cc(-c4ccccc4)ccc3nc2SCc2ccccc2)CC1", "assay": "broth dilution", "MIC": "8 µg/mL"}
{"Compound": "CCCCCCC#Cc1cncc(-c2nnc(SCc3ccc([N+](=O)[O-])o3)n2CCCN)c1", "assay": "broth dilution", "system": "MRSA", "MIC": "> 64 µg/mL"}
{"Compound": "CC(=O)c1ccc2cc(S(=O)(=O)NCc3ccccc3)ccc2c1", "assay": "broth dilution", "system": "ATCC25923", "MIC": "40000 µg/mL"}
{"Compound": "CN(C)[C@@H]1C(O)=C(C(N)=O)C(=O)[C@@]2(O)C(O)=C3C(=O)c4c(O)cccc4[C@@](C)(O)[C@H]3C[C@@H]12", "assay": "broth dilution", "system": "ATCC25923", "setting": "16 h", "MIC": "3.1 µM"}
{"Compound": "CCCCCCC#Cc1cncc(-c2nnc(SCc3cc([N+](=O)[O-])cc([N+](=O)[O-])c3)n2CCOC2OC(CN)C(O)C2O)c1 (stereo not drawn)", "assay": "broth dilution", "system": "ATCC29213", "MIC": "> 64 µg/mL"}
{"Compound": "Brc1ccc2nc(SCc3ccccc3)c(CNCCC3CCN(C4CCCC4)CC3)cc2c1", "assay": "broth dilution", "MIC": "32 µg/mL"}
{"Compound": "N[C@@H](Cc1c[nH]c2ccc(Cl)cc12)C(=O)O", "system": "NEWMAN", "setting": "18 h", "MIC": "200 µM"}
{"Compound": "O=C(O)c1cn(C2CC2)c2cc(N3CCNCC3)c(F)cc2c1=O", "assay": "broth dilution", "system": "ATCC33591 MRSA", "MIC": "0.5 µg/mL"}
{"Compound": "Cc1ccc2[nH]nc(-c3nnc(Nc4ccc(C)c(C)c4)s3)c2c1", "system": "ATCC29213", "MIC": "94.2 µg/mL"}
{"Compound": "C[C@@H](O)[C@H]1C(=O)N2C(C(=O)O)=C(S[C@@H]3CN[C@H](C(=O)N(C)C)C3)[C@H](C)[C@H]12", "system": "ATCC29213 MSSA", "setting": "drug-resistant strain", "MIC": "0.06 µg/mL"}
{"Compound": "CC(=O)NC[C@H]1CN(c2ccc(N3CCOCC3)c(F)c2)C(=O)O1", "assay": "agar dilution", "system": "ATCC43300", "MIC": "2 µg/mL"}
{"Compound": "O=C(N[C@H](CO)[C@H](O)c1ccc([N+](=O)[O-])cc1)C(Cl)Cl", "assay": "broth dilution", "MIC": "64 µg/mL"}
{"Compound": "Cc1ccc2[nH]nc(-c3nnc(Nc4ccc(F)cc4)s3)c2c1", "system": "ATCC29213", "MIC": "18.3 µg/mL"}
{"Compound": "N#CC(C#N)=C1SC(C(=O)c2ccc(Nc3cnccn3)cc2)=NN1c1ccccc1", "assay": "broth dilution", "system": "ATCC25923", "MIC": "50 µg/mL"}
{"Compound": "Cc1ccc2[nH]nc(-c3nnc(Nc4cc(Cl)cc(Br)c4)s3)c2c1", "system": "ATCC29213", "MIC": "204 µg/mL"}
{"Compound": "COc1ccc(-n2nc(C(=O)c3ccc(Nc4cnccn4)cc3)sc2=N)cc1", "assay": "broth dilution", "system": "ATCC25923", "MIC": "6.25 µg/mL"}
{"Compound": "CCC[C@@H]1C[C@@H](C(=O)N[C@@H]([C@H]2O[C@H](SC)[C@H](O)[C@@H](O)[C@H]2O)[C@@H](C)O)N(C)C1", "assay": "broth dilution", "system": "ATCCBAA44 BAA44", "MIC": "> 64 µg/mL"}
{"Compound": "Cc1cc(O)cc(Nc2nnc(-c3n[nH]c4ccc(C)cc34)s2)c1", "system": "ATCC29213", "MIC": "87.6 µg/mL"}
